Data from ChEMBL document CHEMBL4831494, “Synthesis and evaluation of FAK inhibitors with a 5-fluoro-7H-pyrrolo[2,3-d]pyrimidine scaffold as anti-hepatocellular carcinoma agents” (Eur J Med Chem, 2021).
pIC50: −log10 of the molar value.

Assays:
Focal adhesion kinase 1 = Focal adhesion kinase 1 (Homo sapiens, UniProt Q05397); test: Inhibition of FAK (unknown origin) using Poly(Glu,Tyr) and ATP as substrate measured after 40 mins by Kinase-Glo Plus luminescence assay
cells = details: Homo sapiens, YY-8103, 48 h
SMMC-7721 [1] = test: cells; details: Homo sapiens, SMMC-7721, 48 h
[2] = Toxicity in BALB/c nude mouse assessed as animal's mortality at 30 mg/kg, ip measured on day 11; type: organism-based; details: in vivo, 264 h, time 11 day
In short: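 Six-week-old male BALB/c nude mice bearing subcutaneous SMMC7721 xenografts (1.0 × 10⁷ cells); dosing started at mean tumor 25-35 mm³, n = 8 per group. Ip every 3 days in DMSO/propylene glycol/PBS (2:5:3); vehicle 1.0 mL/kg as negative control. Body weight weighed and deaths recorded every 3 days before each dose, through day 19.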

SMMC-7721 [3] = test: Antitumor activity against human […] cells xenografted in BALB/c nude mouse assessed as tumor size at 30 mg/kg, ip administered for 19 days (reference value: 600.8 mm3); type: functional; details: time 19 day
In short: (§1)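 Male BALB/c nude mice, six weeks old, inoculated s.c. with 1.0 × 10⁷ SMMC7721 cells. Dosing began at mean tumour 25e35 mm³; five randomized groups, n = 8. Solvent DMSO/propylene glycol/PBS 2:5:3 (vehicle 1.0 mL/kg), all given i.p. every 3 days. Tumour size (calipers) and body weight taken before each dose. V = length × width²/2. TGI = [1 − (T−T₀)/(C−C₀)] × 100.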

SMMC-7721 [4] = test: Antitumor activity against human […] cells xenografted in BALB/c nude mouse assessed as tumor growth inhibition at 30 mg/kg, ip administered for 19 days; type: functional; details: SMMC-7721, ip, 456 h, time 19 day, read-out: TGI; in short: as §1
[5] = Toxicity in BALB/c nude mouse assessed as effect on body weight at 30 mg/kg, ip administered for 19 days; type: organism-based; details: in vivo, 456 h, time 19 day; in short: as §1

Sequence of Focal adhesion kinase 1 (Q05397 whole entry): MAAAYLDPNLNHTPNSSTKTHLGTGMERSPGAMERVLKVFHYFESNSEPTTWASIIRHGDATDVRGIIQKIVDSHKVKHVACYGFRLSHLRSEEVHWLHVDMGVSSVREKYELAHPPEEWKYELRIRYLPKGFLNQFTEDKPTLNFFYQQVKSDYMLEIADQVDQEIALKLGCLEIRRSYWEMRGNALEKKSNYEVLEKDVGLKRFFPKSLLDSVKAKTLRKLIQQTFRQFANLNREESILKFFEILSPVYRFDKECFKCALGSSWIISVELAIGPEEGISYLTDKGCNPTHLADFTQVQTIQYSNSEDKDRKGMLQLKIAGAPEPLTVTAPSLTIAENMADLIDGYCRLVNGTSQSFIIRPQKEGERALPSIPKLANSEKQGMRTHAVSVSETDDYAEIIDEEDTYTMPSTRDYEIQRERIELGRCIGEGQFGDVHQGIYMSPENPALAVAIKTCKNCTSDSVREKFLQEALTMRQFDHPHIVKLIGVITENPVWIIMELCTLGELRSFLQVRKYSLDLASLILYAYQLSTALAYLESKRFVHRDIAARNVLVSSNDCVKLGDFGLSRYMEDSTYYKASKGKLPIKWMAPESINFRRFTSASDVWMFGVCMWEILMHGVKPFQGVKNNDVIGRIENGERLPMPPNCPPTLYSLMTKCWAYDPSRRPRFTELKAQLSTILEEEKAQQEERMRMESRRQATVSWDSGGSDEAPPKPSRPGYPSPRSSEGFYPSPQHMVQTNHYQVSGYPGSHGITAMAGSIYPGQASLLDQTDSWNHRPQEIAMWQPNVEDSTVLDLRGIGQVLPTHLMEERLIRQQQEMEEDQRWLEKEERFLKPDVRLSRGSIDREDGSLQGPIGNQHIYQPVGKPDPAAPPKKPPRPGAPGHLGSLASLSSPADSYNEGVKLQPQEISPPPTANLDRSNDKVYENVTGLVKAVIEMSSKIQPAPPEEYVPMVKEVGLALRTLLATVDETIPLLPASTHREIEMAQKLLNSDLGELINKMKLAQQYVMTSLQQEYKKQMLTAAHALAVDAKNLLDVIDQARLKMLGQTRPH

Question: With `CNC(=O)c1ccccc1Nc1nc(Nc2ccc(N3CCOCC3)cc2OC)nc2[nH]cc(F)c12` as the compound, how does the pIC50 (Focal adhesion kinase 1) read?
Answer: 7.64

Question: What about the pIC50 (cells) of the same compound?
Answer: 4.85

Question: What about the pIC50 (SMMC-7721 [1]) of the same compound?
Answer: 4.47

Question: With `CN(c1ncccc1CNc1nc(Nc2ccc3c(c2)CC(=O)N3)nc2[nH]ccc12)S(C)(=O)=O` as the compound, how does the pIC50 (Focal adhesion kinase 1) read?
Answer: 7.26

Question: What about the pIC50 (cells) of the same compound?
Answer: 4.87

Question: What about the pIC50 (SMMC-7721 [1]) of the same compound?
Answer: 4.28

Question: With `CC(=O)Nc1cccc(Nc2nc(NCc3cccnc3N(C)S(C)(=O)=O)c3c(F)c[nH]c3n2)c1` as the compound, how does the pIC50 (Focal adhesion kinase 1) read?
Answer: 7.68

Question: What about the pIC50 (cells) of the same compound?
Answer: 4.84

Question: And the pIC50 (SMMC-7721 [1])?
Answer: 4.80

Question: What does the source list for `CC(=O)NCc1cccc(Nc2nc(NCc3cccnc3N(C)S(C)(=O)=O)c3c(F)c[nH]c3n2)c1`?
Answer: pIC50 (Focal adhesion kinase 1): 7.64; pIC50 (cells): 4.69; pIC50 (SMMC-7721 [1]): 4.66

Question: Which results are given for `COc1ccc(Nc2nc(NCc3cccnc3N(C)S(C)(=O)=O)c3c(F)c[nH]c3n2)cc1OC`?
Answer: pIC50 (Focal adhesion kinase 1): 7.82; pIC50 (cells): 4.74; pIC50 (SMMC-7721 [1]): 4.26

Question: With `CN1CCN(c2ccc(Nc3nc(NCc4cccnc4N(C)S(C)(=O)=O)c4c(F)c[nH]c4n3)cc2)CC1` as the compound, how does the pIC50 (Focal adhesion kinase 1) read?
Answer: 7.89

Question: And the pIC50 (cells)?
Answer: 5.62

Question: And the pIC50 (SMMC-7721 [1])?
Answer: 4.86

Question: With `Cc1c[nH]c2nc(Nc3ccc4c(c3)CC(=O)N4)nc(NCc3cccnc3N(C)S(C)(=O)=O)c12` as the compound, how does the pIC50 (Focal adhesion kinase 1) read?
Answer: 7.19

Question: What about the pIC50 (cells) of the same compound?
Answer: 4.91

Question: And the pIC50 (SMMC-7721 [1])?
Answer: 4.73

Question: With `CNC(=O)c1ccccc1Nc1nc(Nc2ccc3c(c2)CC(=O)N3)nc2[nH]cc(F)c12` as the compound, how does the pIC50 (Focal adhesion kinase 1) read?
Answer: 7.66

Question: What about the pIC50 (cells) of the same compound?
Answer: 5.33

Question: What about the pIC50 (SMMC-7721 [1]) of the same compound?
Answer: 5.00

Question: With `CN(c1ncccc1CNc1nc(Nc2cccc(C#N)c2)nc2[nH]cc(F)c12)S(C)(=O)=O` as the compound, how does the pIC50 (Focal adhesion kinase 1) read?
Answer: 7.46

Question: What about the pIC50 (cells) of the same compound?
Answer: < 4.00

Question: And the pIC50 (SMMC-7721 [1])?
Answer: < 4.00

Question: With `CN(c1ncccc1CNc1nc(Nc2ccc3c(c2)CC(=O)N3)nc2[nH]cc(C#N)c12)S(C)(=O)=O` as the compound, how does the pIC50 (Focal adhesion kinase 1) read?
Answer: 6.49

Question: And the pIC50 (cells)?
Answer: < 4.00

Question: And the pIC50 (SMMC-7721 [1])?
Answer: < 4.00

Question: With `COc1cc(Nc2nc(NCc3cccnc3N(C)S(C)(=O)=O)c3c(F)c[nH]c3n2)cc(OC)c1OC` as the compound, how does the pIC50 (Focal adhesion kinase 1) read?
Answer: 7.77

Question: What about the pIC50 (cells) of the same compound?
Answer: < 4.00

Question: What about the pIC50 (SMMC-7721 [1]) of the same compound?
Answer: < 4.00

Question: With `COc1cc(N2CCOCC2)ccc1Nc1nc(NCc2cccnc2N(C)S(C)(=O)=O)c2c(F)c[nH]c2n1` as the compound, how does the pIC50 (Focal adhesion kinase 1) read?
Answer: 7.64

Question: And the pIC50 (cells)?
Answer: 4.81

Question: What about the pIC50 (SMMC-7721 [1]) of the same compound?
Answer: 4.82

Question: For `CNC(=O)c1cc(Oc2ccc(NC(=O)Nc3ccc(Cl)c(C(F)(F)F)c3)cc2)ccn1` [SORAFENIB], which Activity [2] is on record?
Answer: Non-Toxic

Question: What about the Activity (SMMC-7721 [3]) of the same compound?
Answer: 343.4 mm3

Question: And the inhibition in vivo at 30 mg/kg (SMMC-7721 [4])?
Answer: 45.1%

Question: And the Activity [5]?
Answer: Non-Toxic
